Reference: PubChem BioAssay
Records with an inconclusive call do not appear. The source made the active and inactive calls.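 How the source made its calls, unless noted: active means viability at or below 27.92% in each of two runs, the all-compound median minus 4 SD; inconclusive means no clear call, values can overlap the other calls; inactive means the rest.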

Tests used:
[1] = S. cerevisiae growth inhibition in permissive medium (OD615), pilot counter-assay for S. cerevisiae lifespan shortening project, permissive growth control (AID 705;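 active means growth inhibition above 25% in both replicates, a cutoff set 3 SD above the mean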); conditions: OD615, 24 h, at 10 µM, active compounds read high
In short: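 System: S. cerevisiae with engineered DeaD lifespan system. Medium: SC raffinose/galactose permissive medium. Doses: single compound dose of 10 µM, 0.25% DMSO final. Schedule: 24 h exposure, 30 °C. Measured by: OD615 turbidity read. Read-out: growth inhibition.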

[2] = S. cerevisiae growth inhibition in restrictive medium, OD615, pilot screen, restrictive growth control, yeast lifespan reduction project (AID 706;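 active means growth inhibition above a set limit, 3 SD over mean compound inhibition, in both replicates, cut at about 43% in these data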;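 further: modified DeaD lifespan yeast strain shifted to restrictive glucose medium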); conditions: OD615, 48 h, at 10 µM, active compounds read high
In short: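 Assay system – genetically modified Saccharomyces cerevisiae, DeaD replicative lifespan assay strain · Medium – CSMM-D glucose medium · Doses – 10 µM compound, 0.25% DMSO · Times – 4 h pre-incubation, 48 h exposure at 30 °C · Signal – optical density at 615 nm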

[3] = doxorubicin toxicity protection in MRP-1 cells – H69AR cells, CellTiter-Glo, duplicate, MRP-1 activator project, pilot screen (AID 807;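 active means viability increase at or above a cutoff of the median across tested compounds plus 3 SD, cut at about 8.5% in these data, passing the limit was not always enough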;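 further: compound pretreatment 18-22 h then 72 h combined with doxorubicin; 0% = doxorubicin alone and 100% = vehicle without doxorubicin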); conditions: H69AR viability with doxorubicin, CellTiter-Glo luminescence; at 10 µM; active compounds read high
[4] = viability of HCT116 without oncogenic beta-catenin – human colon tumor cells, pilot screen (AID 823;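 active means cell viability at or below a set limit in both duplicate runs, the limit being the all-compound median minus 4 SD, cut at about 23% in these data, passing the limit was not always enough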;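 further: 0% = wells killed by 20 µM Hyamine and 100% = untreated DMSO cell wells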); conditions: HCT116 beta-catenin knockout viability, CellTiter-Glo, 60 h; at 10 µM; active compounds read low
[5] = viability of PTEN-null HCT116 cells – cell-based, HCT116 clonal line, CellTiter-Glo, pilot screen (AID 824); conditions: HCT116 PTEN-deleted viability, 60 h, at 10 µM, active compounds read low;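 further: 0% = 20 µM Hyamine control and 100% = vehicle cell control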
[6] = RAM pathway blockade in budding yeast – dse1pr::URA3 reporter, 5-FOA selection, pilot screen (AID 869;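 active means inhibition over a set limit, the all-compound mean plus 3 SD, in both replicate runs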;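 further: 0% = DMSO wells with no growth and 100% = 10 µM 1-NA-PP1 with full growth; RAM network block rescues cells from 5-FOA so hits raise OD615 growth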); conditions: S. cerevisiae dse1pr::URA3 5-FOA growth, OD615, 2 d; at 10 µM; active compounds read high; strain carries analog-sensitive mutant Cbk1 kinase
[7] = RAM signaling pathway blockade in yeast – S. cerevisiae, Pdr1DBD-CYC8 efflux-inhibited sensitized strain, primary screen (AID 1298;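 active means RAM network inhibition above 8.4% in each of two replicates, 3 SD over the compound average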;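 further: 0% = DMSO untreated cells without growth and 100% = 10 µM 1-NA-PP1 full growth; higher means more yeast growth rescued from 5-FOA killing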); conditions: S. cerevisiae cbk1-as DSE1-URA3 strain, 5-FOA growth OD615, 2 d; at 50 µM; active compounds read high

O=c1c2c3c(sc2nc2n1CCCCC2)CCCC3
inactive: growth inhibition [1] -12.6% | growth inhibition [2] -15.5% | viability increase [3] -1.02% | viability [4] 90.4% | viability [5] 85.6% | inhibition [6] 0.635% | RAM network inhibition [7] 0.62%

CC(=O)c1cccc(NC(=O)CN(c2ccc(F)cc2)S(C)(=O)=O)c1
inactive: growth inhibition [1] -13% | growth inhibition [2] -15.2% | viability increase [3] -3.2% | viability [4] 98.2% | viability [5] 98.7% | inhibition [6] 0.845% | RAM network inhibition [7] 5.96%

Cc1ccc(-c2nc3cccnc3o2)cc1NC(=O)COc1ccc(Cl)cc1C
active: viability [4] 17.5% | viability [5] 4.66%
inactive: growth inhibition [1] -19.4% | growth inhibition [2] -8.21% | viability increase [3] -8.36% | inhibition [6] 1.5% | RAM network inhibition [7] 8.1%

CC(=O)c1ccc(OCC(O)CN2C(C)CCCC2C)cc1 (configuration not stated)
inactive: growth inhibition [1] -1.28% | growth inhibition [2] -5.97% | viability increase [3] -0.1% | viability [4] 97.8% | viability [5] 98.1% | inhibition [6] 0.78% | RAM network inhibition [7] 1.46%

Cc1ccc(C)c(S(=O)(=O)Nc2ccc(O)cc2)c1
inactive: growth inhibition [1] -9.59% | growth inhibition [2] 11.7% | viability increase [3] -2.63% | viability [4] 101% | viability [5] 97% | inhibition [6] 1.44% | RAM network inhibition [7] 2.77%

Cc1cc(N2CCOCC2)nc2cc(O)ccc12
inactive: growth inhibition [1] -10.3% | growth inhibition [2] -15.5% | viability increase [3] -1.02% | viability [4] 97.4% | viability [5] 87.6% | inhibition [6] 1.31% | RAM network inhibition [7] 5.97%

COC(=O)c1ccc(NC(=O)c2cnc3scc(C)n3c2=O)cc1
inactive: growth inhibition [1] -9.29% | growth inhibition [2] -13.3% | viability increase [3] 1.67% | viability [4] 101% | viability [5] 95.8% | inhibition [6] 0.345% | RAM network inhibition [7] 2.36%

Cc1ccc(CNC(=O)c2cc3c(-c4ccc(Cl)cc4)nn(C)c3s2)o1
inactive: growth inhibition [1] -7.97% | growth inhibition [2] -5.61% | viability increase [3] -6.4% | viability [4] 53.9% | viability [5] 48.7% | inhibition [6] 3.25% | RAM network inhibition [7] 2.13%

Cc1ccc(N2CC(C(=O)Nc3cccc(F)c3)CC2=O)cc1 (configuration not stated)
inactive: growth inhibition [1] -13.3% | growth inhibition [2] -5.71% | viability increase [3] 0.09% | viability [4] 90.6% | viability [5] 103% | inhibition [6] -0.185% | RAM network inhibition [7] 8.04%

CCc1ccc2c(c1)C(NC(C)=O)C(=O)N2CC (configuration not stated)
inactive: growth inhibition [1] -11.8% | growth inhibition [2] -3% | viability increase [3] -0.55% | viability [4] 78.5% | viability [5] 86% | inhibition [6] 0.73% | RAM network inhibition [7] 0.8%

ON1C(c2ccc(Cl)cc2Cl)N(O)[C@H]2CCCC[C@H]21 (some centres not stated)
inactive: growth inhibition [1] -6.31% | growth inhibition [2] -5.43% | viability increase [3] -1.27% | viability [4] 101% | viability [5] 100% | inhibition [6] 1.35% | RAM network inhibition [7] 4.97%

COc1ccc(Cl)cc1C(=O)NCC(c1ccco1)N1CCCC1 (configuration not stated)
inactive: growth inhibition [1] -8.88% | growth inhibition [2] -4.32% | viability increase [3] -3.47% | viability [4] 81% | viability [5] 80.7% | inhibition [6] 2.23% | RAM network inhibition [7] 10.1%

CCc1nnc(NC(=O)CSc2nccn2-c2cccc(C)c2C)s1
inactive: growth inhibition [1] 2.46% | growth inhibition [2] 32.5% | viability increase [3] -5.37% | viability [4] 46.2% | viability [5] 42.9% | inhibition [6] 0.935% | RAM network inhibition [7] 1.37%

O=C(NCc1ccco1)c1ccc(Br)c(S(=O)(=O)N2CCCCC2)c1
inactive: growth inhibition [1] 2.44% | growth inhibition [2] -6.06% | viability increase [3] -2.69% | viability [4] 88.8% | viability [5] 88.1% | inhibition [6] 2.61% | RAM network inhibition [7] 4.59%

COc1ccc(C)cc1NC(=O)c1cc2c(CO)cnc(C)c2oc1=N
inactive: growth inhibition [1] -16.1% | growth inhibition [2] -10.5% | viability increase [3] -0.06% | viability [4] 97.5% | viability [5] 89.7% | inhibition [6] 1.31% | RAM network inhibition [7] 0.63%

Cc1ccc(-c2nc(CS(=O)CC(=O)NC3CCC(C)CC3)c(C)o2)cc1 (configuration not stated)
inactive: growth inhibition [1] 2.73% | growth inhibition [2] 11.8% | viability increase [3] 1.29% | viability [4] 84.8% | viability [5] 94.8% | inhibition [6] 0.76% | RAM network inhibition [7] 2.42%

O=C(c1cccc(C(=O)N2CCN(c3ccccc3F)CC2)c1)N1CCN(c2ccccc2F)CC1
inactive: growth inhibition [1] -6.5% | growth inhibition [2] -6.43% | viability increase [3] -2.61% | viability [4] 56.8% | viability [5] 54.9% | inhibition [6] 3.28% | RAM network inhibition [7] 4.24%

COc1ccc(Cn2nnc3c(=O)[nH]c(C4CCCN(C(=O)c5ccccc5)C4)nc32)cc1 (configuration not stated)
inactive: growth inhibition [1] -8.47% | growth inhibition [2] -8.09% | viability increase [3] -1.66% | viability [4] 108% | viability [5] 99.9% | inhibition [6] -0.35% | RAM network inhibition [7] 3.06%

Cc1c(C(=O)NCc2ccc3c(c2)OCO3)sc2nc(-c3ccc(F)cc3)cn12
inactive: growth inhibition [1] -13.8% | growth inhibition [2] -14.9% | viability increase [3] 0.84% | viability [4] 108% | viability [5] 105% | inhibition [6] 2.14% | RAM network inhibition [7] 6.3%

CC1CCCCN1Cc1nc2c(c(=O)n(C)c(=O)n2C)n1Cc1cccc2ccccc12 (configuration not stated)
inactive: growth inhibition [1] -4.17% | growth inhibition [2] -4.83% | viability increase [3] -0.2% | viability [4] 94.2% | viability [5] 89% | inhibition [6] 1.91% | RAM network inhibition [7] 2.8%

O=C(c1oc(=O)c2ccccc2c1-c1ccccc1)N1CCC(O)CC1
inactive: growth inhibition [1] -2.27% | growth inhibition [2] -0.17% | viability increase [3] -2.96% | viability [4] 97.6% | viability [5] 91.6% | inhibition [6] 1.25% | RAM network inhibition [7] 1.92%

CCOC(=O)C1CCCN(C(=O)Cn2sc3nc(C)cc(C)c3c2=O)C1 (configuration not stated)
active: viability [4] 3.38% | viability [5] 12.6%
inactive: growth inhibition [1] 18.4% | growth inhibition [2] 29.4% | viability increase [3] -8.04% | inhibition [6] 1.51% | RAM network inhibition [7] 2.71%

CCOC(=O)c1c(CN2CCCCC2)n(C)c2ccc(OC)c(S(=O)(=O)c3ccccc3)c12
inactive: growth inhibition [1] -6.81% | growth inhibition [2] -19.7% | viability increase [3] -3.9% | viability [4] 96.3% | viability [5] 92.4% | inhibition [6] 0.105% | RAM network inhibition [7] 3.27%

Cc1ccc2oc(=O)c3cnn(CC(=O)NCCCOC(C)C)c3c2c1
inactive: growth inhibition [1] -9.03% | growth inhibition [2] -7.34% | viability increase [3] -2.72% | viability [4] 106% | viability [5] 94.2% | inhibition [6] 1.87% | RAM network inhibition [7] 8.19%

O=C(CCS(=O)(=O)c1cccc2nsnc12)N1CCN(C(=O)c2ccco2)CC1
inactive: growth inhibition [1] -2.63% | growth inhibition [2] -12.5% | viability increase [3] -4.22% | viability [4] 103% | viability [5] 102% | inhibition [6] 0.36% | RAM network inhibition [7] 1.07%

COc1ccc(S(=O)(=O)Cc2ccc(C(=O)N3CCc4ccccc4C3)o2)cc1
inactive: growth inhibition [1] -5.74% | growth inhibition [2] -5.21% | viability increase [3] -0.44% | viability [4] 92.7% | viability [5] 94.1% | inhibition [6] 0.315% | RAM network inhibition [7] 7.28%

CC(=O)Nc1cc(NC(C)=O)c(CC(C)C)s1
inactive: growth inhibition [1] -6.92% | growth inhibition [2] 2.99% | viability increase [3] -0.12% | viability [4] 94.9% | viability [5] 101% | inhibition [6] 0.44% | RAM network inhibition [7] 2.34%

CCC(SCC(=O)OC)C(=O)Nc1nnc(C(C)C)s1 (configuration not stated)
inactive: growth inhibition [1] 1.46% | growth inhibition [2] 8.39% | viability increase [3] -1.27% | viability [4] 98.8% | viability [5] 98.1% | inhibition [6] 2.43% | RAM network inhibition [7] 2.05%

O=C1c2ccccc2C(=O)N1CSc1ncccn1
inactive: growth inhibition [1] 0.27% | growth inhibition [2] -7.91% | viability increase [3] -3.86% | viability [4] 87.4% | viability [5] 89.7% | inhibition [6] 1.09% | RAM network inhibition [7] 2.25%

CCC(C)[C@@H](C(=O)Nc1ccc(OC)c(OC)c1)N1Cc2ccccc2C1=O (some centres not stated)
inactive: growth inhibition [1] -13.5% | growth inhibition [2] -13.6% | viability increase [3] -2.11% | viability [4] 91.8% | viability [5] 82.8% | inhibition [6] 2.65% | RAM network inhibition [7] 2.81%

CC(=O)N1CCc2cc(C(=O)CN3CCN(c4ccccc4F)CC3)ccc21
inactive: growth inhibition [1] -7.16% | growth inhibition [2] -7.33% | viability increase [3] -3.19% | viability [4] 93.7% | viability [5] 88% | inhibition [6] 2.17% | RAM network inhibition [7] 2.34%

CCn1c2ccccc2c2cc(NC(=O)c3ccco3)ccc21
inactive: growth inhibition [1] -4.29% | growth inhibition [2] -0.22% | viability increase [3] -3.74% | viability [4] 96.1% | viability [5] 93% | inhibition [6] 0.345% | RAM network inhibition [7] 0.96%

COc1ccc(C2C(C(=O)N3CC(C)CC(C)C3)c3ccccc3C(=O)N2C)cc1 (configuration not stated)
inactive: growth inhibition [1] -10.8% | growth inhibition [2] -4.94% | viability increase [3] -1.09% | viability [4] 96.7% | viability [5] 93% | inhibition [6] 0.305% | RAM network inhibition [7] 0.47%

COc1ccc(C2C(C(=O)NCc3ccccn3)c3cc(OC)c(OC)cc3C(=O)N2C)cc1 (configuration not stated)
inactive: growth inhibition [1] -3.48% | growth inhibition [2] 1.16% | viability increase [3] -4.5% | viability [4] 98% | viability [5] 95.9% | inhibition [6] -0.135% | RAM network inhibition [7] 5.92%

Cc1ccc(S(=O)(=O)N2CCN(C(=O)CSc3nnc(C)s3)C2)cc1
inactive: growth inhibition [1] -14.3% | growth inhibition [2] -10.7% | viability increase [3] -1.75% | viability [4] 91.9% | viability [5] 87.3% | inhibition [6] 1.31% | RAM network inhibition [7] -0.22%

Cc1cc(NC(=O)CSCc2nc(-c3cccc(Cl)c3)oc2C)no1
inactive: growth inhibition [1] -12.6% | growth inhibition [2] -5.47% | viability increase [3] 1.25% | viability [4] 94.3% | viability [5] 95.5% | inhibition [6] 1.98% | RAM network inhibition [7] 11.2%
